Assay [1] is described as follows: inhibitors of TNFa-induced NFkB p65 translocation, primary screen, imaging, HUVEC, MLSMR starter and 10KST1 sets (AID 438;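 active = inhibition above 20% together with a positive visual image hit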;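 also: compound added about 3h40 before a 20 min TNFalpha stimulation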;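 as to inhibition: signal is the nuclear over cytoplasmic p65 intensity ratio per well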). Conditions: HUVEC TNFa-induced p65 nuclear translocation; cell count: measured here: nuclei count (cytotoxicity indicator), at 2.08 µM; inhibition: at 2 µM, stronger effect = higher value, 0% TNFa-plus-vehicle, 100% no-TNFa wells.
Assay [2] can be described thus: inhibitors of mutant huntingtin aggregation, primary screen, imaging, exon1htt(103Q)mCFP cells, high-content imaging (AID 483;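 active = visual image review flags a hit and inhibition of aggregation exceeds 20%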;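 also: compound exposure lasted 3 days before fixation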;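 as to nuclei count: percent of the per-plate median nuclei count of sample wells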). To be noted: exon1htt(103Q)mCFP cell line, aggregate imaging, at 2 µM; inhibition of aggregation: stronger effect = higher value; nuclei count: measured here: cell count, toxicity.
Assay [3] in a line: inhibitors of E-selectin induction by TNFa, primary screen, imaging, HUVEC, immunofluorescence, MLSMR starter and 10KST1 sets (AID 487;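 active = visually confirmed hit in the image check and inhibition above 20%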;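 as to inhibition: signal is fraction of cell area covered by stained E-selectin grains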;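 as to nuclei count: 100% = median nuclei count of all wells on the same plate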). To be noted: HUVEC TNFalpha-induced E-selectin immunofluorescence imaging, at 2 µM; inhibition: stronger effect = higher value; nuclei count: measured here: cell number, toxicity.
The target of assay [4] is Voltage-gated potassium channel subunit beta-2 (Rattus norvegicus) (UniProt P62483). Description: KvBeta enzyme negative modulators, primary screen, biochemical, NADPH fluorescence (AID 622;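 active = fluorescence slope higher than the sample average by over 3 SD, cut at about -0.22 in these data, passing the limit was not always enough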;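 also: slope of raw intensity against log time taken from 70 to 1610 s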). To be noted: recombinant KvBeta, 4-cyanobenzaldehyde reduction, at 10 µM, stronger effect = higher value.
Voltage-gated potassium channel subunit beta-2 (Rattus norvegicus), sequence (P62483 whole entry, looked up): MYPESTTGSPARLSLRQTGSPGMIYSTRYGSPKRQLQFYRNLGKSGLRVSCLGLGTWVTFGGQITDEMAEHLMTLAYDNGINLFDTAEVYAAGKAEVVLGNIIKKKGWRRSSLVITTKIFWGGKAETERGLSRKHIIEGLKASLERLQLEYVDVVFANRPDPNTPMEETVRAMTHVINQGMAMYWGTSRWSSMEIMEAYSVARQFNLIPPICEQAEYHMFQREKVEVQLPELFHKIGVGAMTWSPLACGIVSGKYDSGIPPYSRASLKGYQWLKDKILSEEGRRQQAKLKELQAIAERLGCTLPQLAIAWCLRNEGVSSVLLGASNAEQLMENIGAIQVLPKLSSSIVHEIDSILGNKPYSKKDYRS
Assay [5] shares this target. Description: KvBeta positive modulators, primary screen, biochemical, NADPH fluorescence (AID 623;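 active = NADPH fluorescence slope more negative than the mean of all samples by about 3 SD, 99.7% confidence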;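 also: fluorescence intensity change per second fitted from 20 to 320 s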). Conditions: Recombinant KvBeta, NADPH fluorescence decrease slope, 10 min; at 10 µM; stronger effect = lower value.
The target of assay [6] is Muscarinic acetylcholine receptor M4 (Homo sapiens) (UniProt P08173). Description: compounds altering M4/GIRK thallium flux, either direction, primary screen, M4 allosteric agonist project, cell-based, HEK293 M4/GIRK, BTC-AM (AID 625).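 Also: thallium influx through GIRK channels coupled to M4 in HEK293 cells with BTC-AM dye.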 Conditions: at 10 µM, actives lie on both sides. In a few lines:
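Material: M4/GIRK1/GIRK2 stable HEK293 cell line. Medium: pH 7.3 thallium assay buffer. Dosing: single compound concentration, 10 µM final. Schedule: 1 h dye loading, 2 min kinetic read. Measured by: kinetic fluorescence with BTC-AM dye. Read-out: post-addition slope, 15–24 s, of baseline-normalized fluorescence. Benchmarks: carbachol and DMSO controls.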

The nature of assay [7]: inhibitors of Sendai virus-induced IRF3 signaling, primary screen, TLR/RLR signaling modifier project, cell-based, Sendai virus stimulus, luciferase, 10K MLSCN set (AID 602276;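 active = inhibition at or above 50% at 10 µM; inactive = inhibition below 50%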;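 also: firefly luciferase from ISG56 promoter only with Renilla not read in this screen; 0% = Sendai virus plus DMSO and 100% = medium plus DMSO without virus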). To be noted: HEK293 RL24 IRF3 luciferase reporter, at 10 µM, stronger effect = higher value. (A reporter such as luciferase makes a cellular process visible.)
The nature of assay [8]: inhibitors of poly I:C-induced TLR3 signaling, primary screen, cell-based, poly I:C stimulus, luciferase, 10K MLSCN set (AID 602277;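 active = inhibition of the reporter signal at or above 50%; inactive = inhibition below 50%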). Conditions: HEK293-TLR3 RL24 IRF3 luciferase reporter, at 10 µM, stronger effect = higher value.

The values that follow come from PubChem BioAssay.

Active and inactive are the calls of the source.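 The calls were made as follows, unless noted: active = fluorescence slope after compound addition differing from the mean of all tested samples at 99.7% confidence, mostly higher but some lower; inactive = the rest.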

For orientation: inhibition means the change of the read-out against control, counted positive when it falls.

Muscarinic acetylcholine receptor M4 (Homo sapiens), sequence (P08173 whole entry, looked up): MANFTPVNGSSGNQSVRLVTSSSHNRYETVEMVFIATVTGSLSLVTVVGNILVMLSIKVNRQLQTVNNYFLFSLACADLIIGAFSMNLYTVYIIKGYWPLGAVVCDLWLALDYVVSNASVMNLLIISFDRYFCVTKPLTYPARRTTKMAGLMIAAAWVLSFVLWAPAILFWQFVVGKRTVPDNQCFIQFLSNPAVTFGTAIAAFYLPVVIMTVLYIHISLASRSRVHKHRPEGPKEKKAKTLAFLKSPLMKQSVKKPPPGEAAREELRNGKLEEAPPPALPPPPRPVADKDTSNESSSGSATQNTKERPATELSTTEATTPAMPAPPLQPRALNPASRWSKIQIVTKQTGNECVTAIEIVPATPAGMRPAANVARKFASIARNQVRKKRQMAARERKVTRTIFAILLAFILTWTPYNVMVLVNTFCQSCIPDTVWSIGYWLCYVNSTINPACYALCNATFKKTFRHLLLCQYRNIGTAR

`C/C(CC(O)(/C=N/O)c1ccccc1)=N\O` (stereo not drawn): in assay [1], the cell count turned out to be 343. Moreover, the inhibition in assay [1] is 2.4% (inactive); in assay [3], -60.1% (inactive); in assay [7] it was 14.3% (inactive); in assay [8], 15.7% (inactive). Also, the inhibition of aggregation in assay [2] is 4% (inactive). Moreover, the nuclei count turned out to be 97% in assay [2] and 120% in assay [3]. In addition, the fluorescence slope is -0.569 (inactive) in assay [4] and 0.00371 (inactive) in assay [6]. In addition, in assay [5], the NADPH fluorescence slope is -5.8e-05 (inactive).
On to `CCC(=O)N(Cc1cc2c(C)ccc(C)c2[nH]c1=O)C1CCCCC1`, for which the cell count in assay [1] was 689. The inhibition in assay [1] was -5.6% (inactive); in assay [3] it was -36.3% (inactive); in assay [7], 13.6% (inactive); in assay [8] it was 25.2% (inactive). In addition, the inhibition of aggregation in assay [2] is 1.1% (inactive). Besides, the nuclei count in assay [2] is 93.2%; in assay [3] it was 100%. Further, the fluorescence slope was -0.474 (inactive) in assay [4] and 0.00636 (inactive) in assay [6]. Moreover, in assay [5], the NADPH fluorescence slope is -3.7e-05 (inactive).
As for `COc1cccc(N2CCN(c3c4c(nc5ncnn35)CCC4)CC2)c1`, the cell count in assay [1] was found to be 468. In addition, the inhibition is 17.4% (inactive) in assay [1], 2.7% (inactive) in assay [3], 0.933% (inactive) in assay [7] and -39.1% (inactive) in assay [8]. Moreover, the inhibition of aggregation in assay [2] is -4.1% (inactive). Besides, the nuclei count in assay [2] was 102%; in assay [3], 109%. Besides, the fluorescence slope was -0.558 (inactive) in assay [4] and 0.00591 (inactive) in assay [6]. Also, in assay [5], the NADPH fluorescence slope is -5.9e-05 (inactive).
In the case of `CC(=O)c1nnn(-c2nc(N3CCCC3)nc(N(c3ccccc3)c3ccccc3)n2)c1C`, the cell count in assay [1] was 558. Further, the inhibition in assay [1] is 8.9% (inactive); in assay [3], 51.9% (inactive); in assay [7], 15.9% (inactive); in assay [8], 26.9% (inactive). The inhibition of aggregation in assay [2] is 2.6% (inactive). Also, the nuclei count in assay [2] worked out at 109%; in assay [3], 95.1%. In addition, the results for the fluorescence slope in assay [4] and in assay [6] were -0.58 (inactive) and 0.00803 (inactive), respectively. The NADPH fluorescence slope in assay [5] is -5.5e-05 (inactive).
In the case of `C=CCOC(=O)C(C#N)c1nc2ccccc2nc1N1CCN(Cc2ccccc2)CC1` (stereo not drawn), the cell count in assay [1] turned out to be 469. Besides, the inhibition in assay [1] is -5.7% (inactive); in assay [3], -69.4% (inactive); in assay [7], 10.9% (inactive); in assay [8] it was 18.7% (inactive). Further, the inhibition of aggregation in assay [2] is -12.3% (inactive). The nuclei count in assay [2] is 94.6%; in assay [3], 181%. Moreover, the fluorescence slope is -0.402 (inactive) in assay [4] and 0.0023 (inactive) in assay [6]. For the same molecule, the NADPH fluorescence slope in assay [5] was 6.8e-05 (inactive).
Regarding `CCSc1nnc(NC(=O)CSc2ncccn2)s1`, in assay [1], the cell count is 278. For the same molecule, the inhibition in assay [1] is 0.5% (inactive); in assay [3], -42.2% (inactive); in assay [7], -9.35% (inactive); in assay [8], 4% (inactive). Also, the inhibition of aggregation in assay [2] was -3% (inactive). In addition, the figures for the nuclei count in assay [2] and in assay [3] were 105% and 111%, respectively. Also, the fluorescence slope in assay [4] is -0.529 (inactive); in assay [6], 0.00524 (inactive). In addition, the NADPH fluorescence slope in assay [5] is -4.9e-05 (inactive).
As to `Cc1ccccc1-c1nc(CN2CCC(C(=O)NCCCN3CCOCC3)CC2)c(C)o1`, the cell count in assay [1] worked out at 598. Besides, the inhibition in assay [1] was -5.3% (inactive); in assay [3] it was -67.2% (inactive); in assay [7], -3.78% (inactive); in assay [8], 22.4% (inactive). Also, in assay [2], the inhibition of aggregation is -16.7% (inactive). Further, the results for the nuclei count in assay [2] and in assay [3] were 89.8% and 102%, respectively. The fluorescence slope was -0.496 (inactive) in assay [4] and 0.00497 (inactive) in assay [6]. Moreover, the NADPH fluorescence slope in assay [5] is 6.2e-05 (inactive).
As for `Cc1cc(C)nc(SCc2nnc(SCc3ccccc3Cl)o2)n1`, the cell count in assay [1] worked out at 428. The inhibition is -8.3% (inactive) in assay [1], -33.4% (inactive) in assay [3], 6.47% (inactive) in assay [7] and 0.418% (inactive) in assay [8]. In assay [2], the inhibition of aggregation was 16.9% (inactive). The results for the nuclei count in assay [2] and in assay [3] were 110% and 98.3%, respectively. Moreover, the figures for the fluorescence slope in assay [4] and in assay [6] were -0.468 (inactive) and 0.00428 (inactive), respectively. Further, the NADPH fluorescence slope in assay [5] was -0.000278 (inactive).
